Consider 13 molecules from ChEMBL document CHEMBL1123409, “Analogues of platelet activating factor. 4. Some modifications of the phosphocholine moiety” (J Med Chem, 1986).

Bounds are passed on as bounds.

The species named for assay [1] is Oryctolagus cuniculus. Put plainly: The maximum aggregation response observed at 1.6e-4 M concentration of the compound. It counts as functional.
Another assay concerns Rattus norvegicus. Put plainly: Intravenous dose required to decrease mean arterial blood pressure (MABP) 50 mm Hg. It counts as functional. The method, boiled down: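 Spontaneously hypertensive rats, dosed intravenously. The dose that lowers mean arterial blood pressure by 50 mm Hg is read from the dose-response curve.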
For assay [2], the species on record is Oryctolagus cuniculus. Put plainly: Effective concentration required to produce 50% of maximum aggregation of platelets. Type of assay: functional, organism-based. The gist of the method: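 Aggregation tested in rabbit platelet-rich plasma. In each experiment, a dose-response curve was built from six to eight doses spanning 10^-9 to 10^-4 M, with three to four replicates per dose level. EC50 is the molar concentration giving 50% of that analogue's own maximum aggregation response.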

The species entered for assay [3] is Oryctolagus cuniculus. Put plainly: The maximum aggregation response observed at 1e-5 M concentration of the compound. Type of assay: functional.
Assay [4] is described as follows: The ratio of (MABP / Platelet EC 50) x 10^-8.
The species named for assay [5] is Oryctolagus cuniculus. Put plainly: The maximum aggregation response observed at 1.7e-4M concentration of the compound. Type of assay: functional.
The species named for assay [6] is Oryctolagus cuniculus. Put plainly: The maximum aggregation response observed at 1.8e-4 M concentration of the compound. It counts as functional.
For assay [7], the species on record is Oryctolagus cuniculus. Put plainly: The maximum aggregation response observed at 1e-6 M concentration of the compound. It counts as functional.
For assay [8], the species on record is Oryctolagus cuniculus. Put plainly: The maximum aggregation response observed at 1.48e-5 M concentration of the compound. It counts as functional.
The species named for assay [9] is Oryctolagus cuniculus. Put plainly: The maximum aggregation response observed at 1.7e-4 M concentration of the compound. Type of assay: functional.
For assay [10], the species on record is Oryctolagus cuniculus. Put plainly: The maximum aggregation response observed at 5e-5 M concentration of the compound. Type of assay: functional.
The nature of assay [11]: The ratio of (MABP / Platelet EC 50) x 100. Type of assay: functional.
The species named for assay [12] is Oryctolagus cuniculus. Put plainly: The maximum aggregation response observed at 6.8e-6 M concentration of the compound. Type of assay: functional.

A word on the EC50: it is the concentration that produces a half-maximal response. For the molecule `CCCCCCCCCCCCCCCCOCC(COP(=O)([O-])OCCCCCCCCCC[N+](C)(C)C)OC(C)=O` (stereo not given), in the assay filed under Oryctolagus cuniculus [1], the Max aggregation response came to 18. Besides, the Dose with Rattus norvegicus was >4000 µg/kg. In addition, the midpoint of the response in the assay listed under Oryctolagus cuniculus [2], the EC50, lay at 59 µM.
The molecule `CCCCCCCCCCCCCCCCCCOCC(COP(=O)([O-])OCCCC[N+](C)(C)C)OC(C)=O` (stereo not given) came in with a Max aggregation response in the assay filed under Oryctolagus cuniculus [3] of 71. The Dose with Rattus norvegicus came out at 15.85 µg/kg. In [4], the Ratio was 0.36.
In the assay listed under Oryctolagus cuniculus [5], `CCCCCCCCCCCCCCCCOCC(COP(=O)([O-])OCCCCCCCC[N+](C)(C)C)OC(C)=O` (stereo not given) came in with a Max aggregation response of 41. In addition, the Dose with Rattus norvegicus is >4000 µg/kg. Further, in the assay filed under Oryctolagus cuniculus [2], the EC50 turned out to be 37 µM.
The molecule `CCCCCCCCCCCCCCCCOCC(COP(=O)([O-])OC(C)C[N+](C)(C)C)OC(C)=O` (stereo not given) returned a Max aggregation response in the assay listed under Oryctolagus cuniculus [3] of 74. In the assay on Rattus norvegicus, this molecule displayed a Dose of 1.16 µg/kg. In addition, the Ratio in assay [4] was 0.28.
In the assay listed under Oryctolagus cuniculus [6], `CCCCCCCCCCCCCCCCOCC(COP(=O)([O-])OCCCC[N+](C)(C)C)OC(C)=O` (stereo not given) returned a Max aggregation response of 68. This molecule came in with a Dose in the assay on Rattus norvegicus of 4.84 µg/kg. The Ratio in [4] came to 0.65.
As for `CCCCCCCCCCCCCCCCOCC(COP(=O)([O-])OCC(C)[N+](C)(C)C)OC(C)=O` (stereo not given), in the assay filed under Oryctolagus cuniculus [7], the Max aggregation response was 66. Moreover, the Dose in the assay on Rattus norvegicus stood at 0.15 µg/kg. Also, in assay [4], the Ratio came out at 0.47.
As to `CCCCCCCCCCCCCCCCCCOCC(COP(=O)([O-])OCC[N+](C)(C)C)OC(C)=O` (stereo not given), the Max aggregation response in the assay listed under Oryctolagus cuniculus [8] came to 75. The molecule also showed a Dose with Rattus norvegicus of 3.17 µg/kg. Also, the Ratio in assay [4] worked out at 1.34.
In the case of `CCCCCCCCCCCCCCCCOCC(COP(=O)([O-])OCCCCCC[N+](C)(C)C)OC(C)=O` (stereo not given), the Max aggregation response in the assay filed under Oryctolagus cuniculus [9] is given as 35. Also, the Dose with Rattus norvegicus turned out to be 164.9 µg/kg. This molecule gave an EC50 in the assay filed under Oryctolagus cuniculus [2] of 27 µM. Further, in assay [4], the Ratio stood at 0.06.
`CCCCCCCCCCCCCCCCCCOCC(COP(=O)([O-])CC[N+](C)(C)C)OC(C)=O` (stereo not given) gave a Max aggregation response in the assay filed under Oryctolagus cuniculus [3] of 82. Further, the Dose in the assay on Rattus norvegicus stood at 76.54 µg/kg. In addition, the Ratio in assay [4] was 3.83.
The molecule `CCCCCCCCCCCCCCCCOCC(COP(=O)([O-])OCC(c1ccccc1)[N+](C)(C)C)OC(C)=O` (stereo not given) returned a Max aggregation response in the assay listed under Oryctolagus cuniculus [10] of 69. The molecule also registered a Dose in the assay with Rattus norvegicus of 3.93 µg/kg. The Ratio in assay [11] is recorded as 0.06.
In turn, `CCCCCCCCCCCCCCCCOCC(COP(=O)([O-])Oc1cccc(C[N+](C)(C)C)c1)OC(C)=O` (stereo not given) came in with a Max aggregation response in the assay listed under Oryctolagus cuniculus [10] of 64. Further, the Dose with Rattus norvegicus worked out at 1.36 µg/kg. Moreover, the Ratio in [4] was found to be 0.23.
`CCCCCCCCCCCCCCCCOCC(COP(=O)([O-])OCCC[N+](C)(C)C)OC(C)=O` (stereo not given) returned a Max aggregation response in the assay filed under Oryctolagus cuniculus [7] of 65. For the same molecule, the Dose with Rattus norvegicus was found to be 1.43 µg/kg. For the same molecule, in assay [4], the Ratio came to 0.57.
In the assay listed under Oryctolagus cuniculus [12], `CCCCCCCCCCCCCCCCOCC(COP(=O)([O-])OCC[N+](C)(C)C)OC(C)=O` (stereo not given) [PLATELET ACTIVATING FACTOR] yielded a Max aggregation response of 71. The molecule also yielded a Dose in the assay with Rattus norvegicus of 1.25 µg/kg. For the same molecule, in assay [4], the Ratio was determined as 0.47.
